Experimental findings from ChEMBL document CHEMBL1135224, “Benzamide-based thiolcarbamates: a new class of HIV-1 NCp7 inhibitors” (Bioorg Med Chem Lett, 2002) are described below.

Assay [1] has as its system Human immunodeficiency virus 1. Put plainly: In vitro antiviral activity in HIV-1 CEM-SS cytoprotection assay. The format is functional, organism-based. The note with it: Human immunodeficiency virus 1, CEM-SS. The procedure, abridged:
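Cytoprotection assay using CEM-SS cells infected with HIV-1 RF. Run in duplicate, with triplicates at each compound concentration; individual triplicates varied by 10% or less.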

For another assay, the system named is CEM-SS. Put plainly: In vitro cytotoxicity against CEM-SS cells. Type of assay: functional, cell-based. As to conditions: Homo sapiens. The gist of the method:
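Growth inhibition of CEM-SS cells measured alongside the HIV-1 cytoprotection assay. Run in duplicate, with triplicates at each concentration; individual triplicates varied by 10% or less.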

Compound `C[C@H](NC(=O)c1ccccc1SC(=O)NCCBr)C(N)=O` yielded a concentration giving a half-maximal response (EC50) in assay [1] of 920 nM. In addition, the 50% inhibitory concentration (IC50) in the assay on CEM-SS amounted to 8 µM.

Turning to `NC(=O)CCNC(=O)c1ccccc1SC(=O)NCCBr`, in assay [1], the EC50 worked out at 480 nM. The same compound came in with a half-maximal inhibitory concentration (IC50) in the assay on CEM-SS of 4.9 µM.
